From ChEMBL document CHEMBL1134680, “Iridals are a novel class of ligands for phorbol ester receptors with modest selectivity for the RasGRP receptor subfamily” (J Med Chem, 2001)

Tests used:
[1] = test system: Panel NCI-60 (60 carcinoma cell lines); assay: Inhibition of cell growth in NCI panel of 60 human carcinoma lines; format: functional
[2] = molecular target: T1, Ras guanyl-releasing protein 3 (Homo sapiens, UniProt Q8IV61); assay: Binding affinity for RasGPR3, guanine nucleotide exchange factor
T1 sequence (Q8IV61 whole entry): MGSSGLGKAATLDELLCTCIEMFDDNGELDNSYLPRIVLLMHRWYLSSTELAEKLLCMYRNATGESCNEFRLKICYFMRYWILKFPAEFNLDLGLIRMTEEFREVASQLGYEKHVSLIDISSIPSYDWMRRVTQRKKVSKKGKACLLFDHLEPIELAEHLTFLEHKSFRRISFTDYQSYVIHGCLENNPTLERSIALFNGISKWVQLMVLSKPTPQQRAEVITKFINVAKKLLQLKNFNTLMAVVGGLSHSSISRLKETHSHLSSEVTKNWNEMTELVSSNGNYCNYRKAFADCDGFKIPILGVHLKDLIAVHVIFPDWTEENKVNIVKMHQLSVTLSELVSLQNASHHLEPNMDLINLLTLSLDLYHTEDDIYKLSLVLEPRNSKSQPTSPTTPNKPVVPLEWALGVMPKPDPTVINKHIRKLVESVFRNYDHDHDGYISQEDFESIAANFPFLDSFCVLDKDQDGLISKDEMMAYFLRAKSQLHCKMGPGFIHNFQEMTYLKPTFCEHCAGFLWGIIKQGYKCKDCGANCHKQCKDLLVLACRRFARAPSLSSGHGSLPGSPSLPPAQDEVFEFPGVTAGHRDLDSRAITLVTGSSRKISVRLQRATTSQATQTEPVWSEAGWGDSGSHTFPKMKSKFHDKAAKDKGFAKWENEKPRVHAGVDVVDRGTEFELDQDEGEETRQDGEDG
Method in brief: (§1)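 Competition of [3H]PDBu (3.0 nM) binding to partially purified PKCα or bacterially expressed MBP/RasGRP3 fusion (human RasGRP3, amylose-bead purified). Buffer: 50 mM Tris-Cl pH 7.4, 2 mg/mL γ-globulins, 0.1 mM Ca2+, 0.1 mg/mL phosphatidylserine. Incubation was 5 min at 37 °C for PKCα and 5 min at 18 °C for RasGRP3. Nonspecific binding was set with 30 μM PDBu. Bound and free were separated by PEG precipitation and counted.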

[3] = molecular target: Protein kinase C alpha type (Homo sapiens, UniProt P17252); assay: Binding affinity for PKC alpha (C1b domain); method in brief: as §1
[4] = molecular target: T1, Ras guanyl-releasing protein 3; assay: Binding affinity for RasGRP, guanine nucleotide exchange factor

Compound	Log 1/GI50 [1]	Ki [2]	Ki [3]	Ki [4]
CC(=O)O[C@@]12C[C@@H](C)[C@@]3(O)[C@@H](C=C(CO)C[C@]4(O)C(=O)C(C)=C[C@@H]34)[C@@H]1C2(C)C [PROSTRATIN]	3			
C=C(C)[C@]12C[C@@H](C)[C@@]34O[C@](/C=C/C=CCCCCCCCCC)(O[C@@H]1[C@@H]3[C@@H]1O[C@]1(CO)[C@@H](O)[C@]1(O)C(=O)C(C)=C[C@H]14)O2	4.7			
C=C(/C=C/C=C(/CCC=C(C)C)COC(C)=O)[C@@H]1CC[C@]2([C@H](CCCO)/C(=C(/C)C=O)CC[C@]2(C)O)[C@@H]1O	4.4	41.7 nM	83.6 nM	
CC1=CC[C@H](C)C(C)(C)[C@@H]1/C=C/C(C)=C\CC[C@@]1(CO)[C@H](CCCO)/C(=C(/C)C=O)CC[C@]1(C)O	4.6		75.6 nM	15.5 nM
C=C(C)[C@@]12C[C@@H](COC(=O)c3ccccc3)[C@@]34OC5(O[C@@H]1[C@@H]3[C@@H]1O[C@]1(CO)[C@@H](O)[C@@]1(O)[C@H]4[C@H]([C@H](C)[C@@H]1OC(=O)c1ccccc1)[C@H](C)CCCCCC[C@H]5O)O2 [GNIDIMACRIN]	4			
CC1=C[C@H]2[C@@]3(O)[C@H](C)[C@@H](O)[C@]4(O)[C@H]([C@@H]3C=C(CO)C[C@]2(O)C1=O)C4(C)C [PHORBOL]	4.3			
C=C(C)[C@@]12OC3(c4ccccc4)O[C@@H]1[C@@H]1[C@@H]4O[C@]4(CO)[C@@H](O)[C@]4(O)C(=O)C(C)=C[C@H]4[C@@]1(O3)[C@H](C)[C@H]2OC(=O)/C=C/C=C/c1ccccc1	5.8			
CCCCC(=O)O[C@@H]1[C@@H](C)[C@@]2(O)[C@@H](C=C(CO)C[C@]3(O)C(=O)C(C)=C[C@@H]23)[C@@H]2C(C)(C)[C@]12OC(=O)CCC	4			
